Laboratory results as given in ChEMBL document CHEMBL2346604, “Synthesis of nordihydroguaiaretic acid derivatives and their bioactivities on S. pombe and K562 cell lines” (Eur J Med Chem, 2013).
In brackets after ≈: the same amount, converted by molar mass. Activity calls are given as the source filed them. No cut-off for these calls is given here.

Key:
[1] = test system: Schizosaccharomyces pombe; assay: Inhibitive ratio of growth metabolism of Schizosaccharomyces pombe ACCC 20047 at 40 mg/L at 32 degC by TAM air microcalorimetry (reference value: 0%); type: functional
Procedure, shortened: (§1)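 Cells seeded at 1×10⁶ cells/mL with compound at a range of concentrations. Heat output recorded continuously in a TAM Air isothermal microcalorimeter. Growth rate constant k taken from power-time curves. I = (k0 − kc)/k0 × 100%, and IC50 is the concentration giving I = 50%. n = 3.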

[2] = test system: Schizosaccharomyces pombe; assay: Inhibitive ratio of growth metabolism of Schizosaccharomyces pombe ACCC 20047 at 80 mg/L at 32 degC by TAM air microcalorimetry (reference value: 0%); type: functional; procedure, shortened: as §1
K562 [3] = assay: Inhibition of growth metabolism of human K562 cells assessed as growth rate constant at 6 mg/L at 37 degC by TAM air microcalorimetry; type: functional
Procedure, shortened: (§2)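 K562 cells in supplemented RPMI 1640 (10% FBS) seeded at 1×10⁶ cells/mL with compound at graded concentrations. Heat flow recorded in real time in an eight-channel isothermal microcalorimeter (TAM Air). Rate constant k derived from thermogenic growth curves. Inhibition ratio I = (k0 − kc)/k0 × 100% relative to untreated cells, and IC50 is the concentration at I = 50%. Mean ± S.D., n = 3.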

K562 [4] = assay: Inhibition of growth metabolism of human K562 cells assessed as growth rate constant at 14 mg/L at 37 degC by TAM air microcalorimetry; type: functional; procedure, shortened: as §2
K562 [5] = assay: Inhibitive ratio of growth metabolism of human K562 cells at 12 mg/L at 37 degC by TAM air microcalorimetry (reference value: 0%); type: functional; procedure, shortened: as §2
[6] = test system: Schizosaccharomyces pombe; assay: Inhibition of growth metabolism of Schizosaccharomyces pombe ACCC 20047 assessed as growth rate constant at 80 mg/L at 32 degC by TAM air microcalorimetry; type: functional; procedure, shortened: as §1
[7] = test system: Schizosaccharomyces pombe; assay: Inhibitive ratio of growth metabolism of Schizosaccharomyces pombe ACCC 20047 at 400 mg/L at 32 degC by TAM air microcalorimetry (reference value: 0%); type: functional; procedure, shortened: as §1
[8] = test system: Schizosaccharomyces pombe; assay: Inhibition of growth metabolism of Schizosaccharomyces pombe ACCC 20047 assessed as growth rate constant at 20 mg/L at 32 degC by TAM air microcalorimetry; type: functional; procedure, shortened: as §1
[9] = test system: Schizosaccharomyces pombe; assay: Inhibitive ratio of growth metabolism of Schizosaccharomyces pombe ACCC 20047 at 160 mg/L at 32 degC by TAM air microcalorimetry (reference value: 0%); type: functional; procedure, shortened: as §1
K562 [10] = assay: Inhibition of growth metabolism of human K562 cells at 37 degC by TAM air microcalorimetry; type: functional, cell-based; procedure, shortened: as §2
K562 [11] = assay: Inhibition of growth metabolism of human K562 cells assessed as growth rate constant at 12 mg/L at 37 degC by TAM air microcalorimetry; type: functional; procedure, shortened: as §2
K562 [12] = assay: Inhibitive ratio of growth metabolism of human K562 cells at 6 mg/L at 37 degC by TAM air microcalorimetry (reference value: 0%); type: functional; procedure, shortened: as §2
K562 [13] = assay: Inhibitive ratio of growth metabolism of human K562 cells at 4 mg/L at 37 degC by TAM air microcalorimetry (reference value: 0%); type: functional; procedure, shortened: as §2
[14] = test system: Schizosaccharomyces pombe; assay: Inhibition of growth metabolism of Schizosaccharomyces pombe ACCC 20047 assessed as growth rate constant at 160 mg/L at 32 degC by TAM air microcalorimetry; type: functional; procedure, shortened: as §1
[15] = test system: Schizosaccharomyces pombe; assay: Inhibition of growth metabolism of Schizosaccharomyces pombe ACCC 20047 assessed as growth rate constant at 240 mg/L at 32 degC by TAM air microcalorimetry; type: functional; procedure, shortened: as §1
[16] = test system: Schizosaccharomyces pombe; assay: Inhibition of growth metabolism of Schizosaccharomyces pombe ACCC 20047 assessed as growth rate constant at 40 mg/L at 32 degC by TAM air microcalorimetry; type: functional; procedure, shortened: as §1
[17] = test system: Schizosaccharomyces pombe; assay: Inhibition of growth metabolism of Schizosaccharomyces pombe ACCC 20047 assessed as growth rate constant at 400 mg/L at 32 degC by TAM air microcalorimetry; type: functional; procedure, shortened: as §1
K562 [18] = assay: Inhibition of growth metabolism of human K562 cells assessed as growth rate constant at 8 mg/L at 37 degC by TAM air microcalorimetry; type: functional; procedure, shortened: as §2
[19] = test system: Schizosaccharomyces pombe; assay: Inhibitive ratio of growth metabolism of Schizosaccharomyces pombe ACCC 20047 at 320 mg/L at 32 degC by TAM air microcalorimetry (reference value: 0%); type: functional; procedure, shortened: as §1
K562 [20] = assay: Inhibition of growth metabolism of human K562 cells assessed as growth rate constant at 4 mg/L at 37 degC by TAM air microcalorimetry; type: functional; procedure, shortened: as §2
K562 [21] = assay: Inhibition of growth metabolism of human K562 cells assessed as growth rate constant at 2 mg/L at 37 degC by TAM air microcalorimetry; type: functional; procedure, shortened: as §2
[22] = test system: Schizosaccharomyces pombe; assay: Inhibitive ratio of growth metabolism of Schizosaccharomyces pombe ACCC 20047 at 240 mg/L at 32 degC by TAM air microcalorimetry (reference value: 0%); type: functional; procedure, shortened: as §1
[23] = test system: Schizosaccharomyces pombe; assay: Inhibitive ratio of growth metabolism of Schizosaccharomyces pombe ACCC 20047 at 20 mg/L at 32 degC by TAM air microcalorimetry (reference value: 0%); type: functional; procedure, shortened: as §1
[24] = test system: Schizosaccharomyces pombe; assay: Inhibition of growth metabolism of Schizosaccharomyces pombe ACCC 20047 assessed as growth rate constant at 320 mg/L at 32 degC by TAM air microcalorimetry; type: functional; procedure, shortened: as §1
K562 [25] = assay: Inhibitive ratio of growth metabolism of human K562 cells at 8 mg/L at 37 degC by TAM air microcalorimetry (reference value: 0%); type: functional; procedure, shortened: as §2
K562 [26] = assay: Inhibitive ratio of growth metabolism of human K562 cells at 2 mg/L at 37 degC by TAM air microcalorimetry (reference value: 0%); type: functional; procedure, shortened: as §2
K562 [27] = assay: Inhibitive ratio of growth metabolism of human K562 cells at 14 mg/L at 37 degC by TAM air microcalorimetry (reference value: 0%); type: functional; procedure, shortened: as §2
[28] = test system: Schizosaccharomyces pombe; assay: Inhibition of growth metabolism of Schizosaccharomyces pombe ACCC 20047 at 32 degC by TAM air microcalorimetry; type: functional, organism-based; procedure, shortened: as §1
[29] = test system: Schizosaccharomyces pombe; assay: Inhibitive ratio of growth metabolism of Schizosaccharomyces pombe ACCC 20047 at 380 mg/L at 32 degC by TAM air microcalorimetry (reference value: 0%); type: functional; procedure, shortened: as §1
K562 [30] = assay: Inhibition of growth metabolism of human K562 cells assessed as growth rate constant at 3 mg/L at 37 degC by TAM air microcalorimetry; type: functional; procedure, shortened: as §2
K562 [31] = assay: Inhibition of growth metabolism of human K562 cells assessed as growth rate constant at 5 mg/L at 37 degC by TAM air microcalorimetry; type: functional; procedure, shortened: as §2
K562 [32] = assay: Induction of apoptosis in human K562 cells assessed as mitochondrial transmembrane potential at 6 mg/L after 18 hrs by Rh123 staining based fluorescence spectrophotometer analysis (reference value: 788.8 +/-1.0%); type: functional
K562 [33] = assay: Induction of late apoptosis in human K562 cells assessed as cell membrane structural changes, smaller nuclear size, chromatin assembly under nuclear envelope, clear nuclear membrane structure, lipid droplets in cytoplasm, protruded cell surface with red nucleus at 4 to 6 mg/L after 12 to 24 hrs by propidium iodide staining based fluorescence microscopy; type: functional
Procedure, shortened: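 K562 groups at 0, 4.0 and 6.0 mg/L were held 12, 18 or 24 h at 37 °C in 5% CO2. Cells (1 mL) were collected, washed three times in PBS, stained with propidium iodide for 5 min in the dark and washed. Morphology of membrane, nucleus, chromatin and cytoplasm was scored against untreated controls.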

[34] = test system: Schizosaccharomyces pombe; assay: Inhibition of growth metabolism of Schizosaccharomyces pombe ACCC 20047 assessed as growth rate constant at 380 mg/L at 32 degC by TAM air microcalorimetry; type: functional; procedure, shortened: as §1
K562 [35] = assay: Inhibitive ratio of growth metabolism of human K562 cells at 3 mg/L at 37 degC by TAM air microcalorimetry (reference value: 0%); type: functional; procedure, shortened: as §2
K562 [36] = assay: Induction of apoptosis in human K562 cells assessed as mitochondrial transmembrane potential at 6 mg/L after 12 hrs by Rh123 staining based fluorescence spectrophotometer analysis (reference value: 668.2 +/-0.8%); type: functional
K562 [37] = assay: Induction of apoptosis in human K562 cells assessed as mitochondrial transmembrane potential at 4 mg/L after 24 hrs by Rh123 staining based fluorescence spectrophotometer analysis (reference value: 277.9 +/-1.4%); type: functional
K562 [38] = assay: Induction of apoptosis in human K562 cells assessed as mitochondrial transmembrane potential at 4 mg/L after 18 hrs by Rh123 staining based fluorescence spectrophotometer analysis (reference value: 788.8 +/-1.0%); type: functional
K562 [39] = assay: Induction of apoptosis in human K562 cells assessed as mitochondrial transmembrane potential at 6 mg/L after 24 hrs by Rh123 staining based fluorescence spectrophotometer analysis (reference value: 277.9 +/-1.4%)
K562 [40] = assay: Inhibitive ratio of growth metabolism of human K562 cells at 5 mg/L at 37 degC by TAM air microcalorimetry (reference value: 0%); type: functional; procedure, shortened: as §2
K562 [41] = assay: Induction of apoptosis in human K562 cells assessed as mitochondrial transmembrane potential at 4 mg/L after 12 hrs by Rh123 staining based fluorescence spectrophotometer analysis (reference value: 668.2 +/-0.8%); type: functional

Row | SMILES | inhibition at 40 µg/mL [1] | inhibition at 80 µg/mL [2] | Activity (K562 [3]) | Activity [6] | Activity [8] | inhibition at 160 µg/mL [9] | IC50 (K562 [10]) | inhibition at 6 µg/mL (K562 [12]) | inhibition at 4 µg/mL (K562 [13]) | Activity [14] | Activity [15] | Activity [16] | Activity (K562 [18]) | inhibition at 320 µg/mL [19] | Activity (K562 [20]) | Activity (K562 [21]) | inhibition at 240 µg/mL [22] | inhibition at 20 µg/mL [23] | Activity [24] | inhibition at 8 µg/mL (K562 [25]) | also measured
1 | COc1ccc(-c2oc(-c3ccc(OC)c(OC)c3)c(C)c2C)cc1OC | -1.66% | -2.13% | 3.1202 ×10⁻⁴ /min | 0.00431 min⁻¹ | 0.00427 min⁻¹ | -1.9% | 11.2 µg/mL (≈ 30.5 µM) | 18.9% | -13.2% | 0.0043 min⁻¹ | 0.00346 min⁻¹ | 0.00429 min⁻¹ | 3.0855 ×10⁻⁴ /min | 35.3% | 4.3527 ×10⁻⁴ /min | 3.9155 ×10⁻⁴ /min | 18% | -1.18% | 0.00273 min⁻¹ | 19.8% | Activity (K562 [4]): 7.6784 ×10⁻⁵ /min; inhibition at 12 µg/mL (K562 [5]): 57.1%; inhibition at 400 µg/mL [7]: 73.2%; Activity (K562 [11]): 1.65 ×10⁻⁴ /min; Activity [17]: 0.00113 min⁻¹; inhibition at 2 µg/mL (K562 [26]): -1.79%; inhibition at 14 µg/mL (K562 [27]): 80%; IC50 [28]: 350 µg/mL (≈ 950 µM)
2 | COc1ccc(C[C@@H](C)[C@@H](C)Cc2ccc(OC)c(OC)c2)cc1OC [TERAMEPROCOL] | 8.13% | 4.06% | 1.9712 ×10⁻⁴ /min | 0.00425 min⁻¹ | 0.00401 min⁻¹ | 11.5% | 5.87 µg/mL (≈ 16.4 µM) | 52.9% | 5.06% | 0.00392 min⁻¹ | 0.00322 min⁻¹ | 0.00407 min⁻¹ | 8.5275 ×10⁻⁵ /min | 44.7% | 3.9762 ×10⁻⁴ /min | 4.7239 ×10⁻⁴ /min | 27.3% | 9.48% | 0.00245 min⁻¹ | 79.6% | inhibition at 380 µg/mL [29]: 67.7%; Activity (K562 [30]): 4.4342 ×10⁻⁴ /min; Activity (K562 [31]): 2.7992 ×10⁻⁴ /min; Activity (K562 [32]): 331.5%; Activity (K562 [33]): Active; Activity [34]: 0.00143 min⁻¹; inhibition at 3 µg/mL (K562 [35]): -5.88%; Activity (K562 [36]): 477.8%; Activity (K562 [37]): 168%; Activity (K562 [38]): 615.3%; Activity (K562 [39]): 170.7%; inhibition at 2 µg/mL (K562 [26]): -12.8%; inhibition at 5 µg/mL (K562 [40]): 33.2%; Activity (K562 [41]): 597.2%; IC50 [28]: 330 µg/mL (≈ 921 µM)
